Test system: U2OS
Test: Multiplex assay against U2OS
Assay type: toxicity, cell-based
Details: human
Summary of the method: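 Compound was added to live cells that had been stained at seeding with Hoechst33342, BioTracker Green Microtubule Cytoskeleton Dye, MitoTracker Red and Annexin V Alexa Fluor 680, and imaging followed on a CQ1 microscope at 37°C and 5% CO2. CellPathfinder machine-learning gating divided cells into Hoechst high-intensity objects or normal cells, normal cells into healthy, pyknosed or fragmented nuclei, and pyknosed cells into mitotic or apoptotic. Tubulin, mitochondrial-mass and membrane-permeability phenotypes are per cents of healthy-nucleus cells.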

[1] = 12 h, 1 µM, compound concentration 1 uM, replicate 1
[2] = 12 h, 1 µM, compound concentration 1 uM, replicate 2
[3] = 12 h, 10 µM, compound concentration 10 uM, replicate 1
[4] = 12 h, 10 µM, compound concentration 10 uM, replicate 2
[5] = 24 h, 1 µM, compound concentration 1 uM, replicate 1
[6] = 24 h, 1 µM, compound concentration 1 uM, replicate 2
[7] = 24 h, 10 µM, compound concentration 10 uM, replicate 1
[8] = 24 h, 10 µM, compound concentration 10 uM, replicate 2
[9] = 48 h, 1 µM, compound concentration 1 uM, replicate 1
[10] = 48 h, 1 µM, compound concentration 1 uM, replicate 2
[11] = 48 h, 10 µM, compound concentration 10 uM, replicate 1
[12] = 48 h, 10 µM, compound concentration 10 uM, replicate 2

C=CCn1c(=O)c2cnc(Nc3ccc(N4CCN(C)CC4)cc3)nc2n1-c1cccc(C(C)(C)O)n1 [ADAVOSERTIB]
Population Apoptotic (%) [1]: 43% | Population Fragmented Nuclei (%) [1]: 11% | Population Healthy Nuclei (%) [1]: 60% | Population Hoechst High Intensity Objects (%) [1]: 3% | Population Membrane Permeable-Phenotype (%) [1]: 23% | Population Mitochondria Different-Phenotype (%) [1]: 15% | Population Mitotic Cells (%) [1]: 56% | Population Normal (%) [1]: 96% | Population Pyknosed Nuclei (%) [1]: 27% | Population Tubulin-Different-Phenotype (%) [1]: 21% | Total Cell Count [1]: 153 | Population Apoptotic (%) [2]: 12% | Population Fragmented Nuclei (%) [2]: 16% | Population Healthy Nuclei (%) [2]: 62% | Population Hoechst High Intensity Objects (%) [2]: 5% | Population Membrane Permeable-Phenotype (%) [2]: 13% | Population Mitochondria Different-Phenotype (%) [2]: 5% | Population Mitotic Cells (%) [2]: 87% | Population Normal (%) [2]: 94% | Population Pyknosed Nuclei (%) [2]: 21% | Population Tubulin-Different-Phenotype (%) [2]: 23% | Total Cell Count [2]: 165 | Population Apoptotic (%) [3]: 40% | Population Fragmented Nuclei (%) [3]: 25% | Population Healthy Nuclei (%) [3]: 13% | Population Hoechst High Intensity Objects (%) [3]: 8% | Population Membrane Permeable-Phenotype (%) [3]: 42% | Population Mitochondria Different-Phenotype (%) [3]: 47% | Population Mitotic Cells (%) [3]: 59% | Population Normal (%) [3]: 91% | Population Pyknosed Nuclei (%) [3]: 60% | Population Tubulin-Different-Phenotype (%) [3]: 80% | Total Cell Count [3]: 167 | Population Apoptotic (%) [4]: 44% | Population Fragmented Nuclei (%) [4]: 22% | Population Healthy Nuclei (%) [4]: 14% | Population Hoechst High Intensity Objects (%) [4]: 28% | Population Membrane Permeable-Phenotype (%) [4]: 37% | Population Mitochondria Different-Phenotype (%) [4]: 62% | Population Mitotic Cells (%) [4]: 55% | Population Normal (%) [4]: 71% | Population Pyknosed Nuclei (%) [4]: 62% | Population Tubulin-Different-Phenotype (%) [4]: 75% | Total Cell Count [4]: 76 | Population Apoptotic (%) [5]: 62% | Population Fragmented Nuclei (%) [5]: 20% | Population Healthy Nuclei (%) [5]: 41% | Population Hoechst High Intensity Objects (%) [5]: 8% | Population Membrane Permeable-Phenotype (%) [5]: 30% | Population Mitochondria Different-Phenotype (%) [5]: 25% | Population Mitotic Cells (%) [5]: 37% | Population Normal (%) [5]: 91% | Population Pyknosed Nuclei (%) [5]: 38% | Population Tubulin-Different-Phenotype (%) [5]: 38% | Total Cell Count [5]: 155 | Population Apoptotic (%) [6]: 50% | Population Fragmented Nuclei (%) [6]: 22% | Population Healthy Nuclei (%) [6]: 51% | Population Hoechst High Intensity Objects (%) [6]: 9% | Population Membrane Permeable-Phenotype (%) [6]: 21% | Population Mitochondria Different-Phenotype (%) [6]: 26% | Population Mitotic Cells (%) [6]: 50% | Population Normal (%) [6]: 90% | Population Pyknosed Nuclei (%) [6]: 26% | Population Tubulin-Different-Phenotype (%) [6]: 31% | Total Cell Count [6]: 149 | Population Apoptotic (%) [7]: 64% | Population Fragmented Nuclei (%) [7]: 36% | Population Healthy Nuclei (%) [7]: 11% | Population Hoechst High Intensity Objects (%) [7]: 13% | Population Membrane Permeable-Phenotype (%) [7]: 76% | Population Mitochondria Different-Phenotype (%) [7]: 82% | Population Mitotic Cells (%) [7]: 35% | Population Normal (%) [7]: 86% | Population Pyknosed Nuclei (%) [7]: 51% | Population Tubulin-Different-Phenotype (%) [7]: 88% | Total Cell Count [7]: 165 | Population Apoptotic (%) [8]: 68% | Population Fragmented Nuclei (%) [8]: 42% | Population Healthy Nuclei (%) [8]: 15% | Population Hoechst High Intensity Objects (%) [8]: 22% | Population Membrane Permeable-Phenotype (%) [8]: 75% | Population Mitochondria Different-Phenotype (%) [8]: 62% | Population Mitotic Cells (%) [8]: 31% | Population Normal (%) [8]: 77% | Population Pyknosed Nuclei (%) [8]: 42% | Population Tubulin-Different-Phenotype (%) [8]: 75% | Total Cell Count [8]: 67

O=C(Nc1ccc(-n2nc(-c3cccnc3)cc2C(F)(F)F)cn1)c1ccc(-c2ccccc2)c(F)c1 [BI 2049]
Population Apoptotic (%) [1]: 63% | Population Fragmented Nuclei (%) [1]: 12% | Population Healthy Nuclei (%) [1]: 74% | Population Hoechst High Intensity Objects (%) [1]: 12% | Population Membrane Permeable-Phenotype (%) [1]: 6% | Population Mitochondria Different-Phenotype (%) [1]: 10% | Population Mitotic Cells (%) [1]: 36% | Population Normal (%) [1]: 87% | Population Pyknosed Nuclei (%) [1]: 12% | Population Tubulin-Different-Phenotype (%) [1]: 12% | Total Cell Count [1]: 99 | Population Apoptotic (%) [2]: 50% | Population Fragmented Nuclei (%) [2]: 4% | Population Healthy Nuclei (%) [2]: 85% | Population Hoechst High Intensity Objects (%) [2]: 8% | Population Membrane Permeable-Phenotype (%) [2]: 3% | Population Mitochondria Different-Phenotype (%) [2]: 7% | Population Mitotic Cells (%) [2]: 50% | Population Normal (%) [2]: 91% | Population Pyknosed Nuclei (%) [2]: 9% | Population Tubulin-Different-Phenotype (%) [2]: 44% | Total Cell Count [2]: 69 | Population Apoptotic (%) [3]: 30% | Population Fragmented Nuclei (%) [3]: 13% | Population Healthy Nuclei (%) [3]: 69% | Population Hoechst High Intensity Objects (%) [3]: 9% | Population Membrane Permeable-Phenotype (%) [3]: 6% | Population Mitochondria Different-Phenotype (%) [3]: 24% | Population Mitotic Cells (%) [3]: 70% | Population Normal (%) [3]: 90% | Population Pyknosed Nuclei (%) [3]: 17% | Population Tubulin-Different-Phenotype (%) [3]: 35% | Total Cell Count [3]: 129 | Population Apoptotic (%) [4]: 0% | Population Fragmented Nuclei (%) [4]: 18% | Population Healthy Nuclei (%) [4]: 81% | Population Hoechst High Intensity Objects (%) [4]: 6% | Population Membrane Permeable-Phenotype (%) [4]: 4% | Population Mitochondria Different-Phenotype (%) [4]: 12% | Population Mitotic Cells (%) [4]: 0% | Population Normal (%) [4]: 93% | Population Pyknosed Nuclei (%) [4]: 0% | Population Tubulin-Different-Phenotype (%) [4]: 8% | Total Cell Count [4]: 65 | Population Apoptotic (%) [5]: 60% | Population Fragmented Nuclei (%) [5]: 8% | Population Healthy Nuclei (%) [5]: 79% | Population Hoechst High Intensity Objects (%) [5]: 5% | Population Membrane Permeable-Phenotype (%) [5]: 3% | Population Mitochondria Different-Phenotype (%) [5]: 6% | Population Mitotic Cells (%) [5]: 40% | Population Normal (%) [5]: 94% | Population Pyknosed Nuclei (%) [5]: 11% | Population Tubulin-Different-Phenotype (%) [5]: 13% | Total Cell Count [5]: 136 | Population Apoptotic (%) [6]: 25% | Population Fragmented Nuclei (%) [6]: 7% | Population Healthy Nuclei (%) [6]: 83% | Population Hoechst High Intensity Objects (%) [6]: 7% | Population Membrane Permeable-Phenotype (%) [6]: 4% | Population Mitochondria Different-Phenotype (%) [6]: 9% | Population Mitotic Cells (%) [6]: 75% | Population Normal (%) [6]: 92% | Population Pyknosed Nuclei (%) [6]: 8% | Population Tubulin-Different-Phenotype (%) [6]: 37% | Total Cell Count [6]: 96 | Population Apoptotic (%) [7]: 34% | Population Fragmented Nuclei (%) [7]: 10% | Population Healthy Nuclei (%) [7]: 71% | Population Hoechst High Intensity Objects (%) [7]: 5% | Population Membrane Permeable-Phenotype (%) [7]: 6% | Population Mitochondria Different-Phenotype (%) [7]: 21% | Population Mitotic Cells (%) [7]: 65% | Population Normal (%) [7]: 94% | Population Pyknosed Nuclei (%) [7]: 18% | Population Tubulin-Different-Phenotype (%) [7]: 19% | Total Cell Count [7]: 135 | Population Apoptotic (%) [8]: 0% | Population Fragmented Nuclei (%) [8]: 11% | Population Healthy Nuclei (%) [8]: 84% | Population Hoechst High Intensity Objects (%) [8]: 3% | Population Membrane Permeable-Phenotype (%) [8]: 4% | Population Mitochondria Different-Phenotype (%) [8]: 13% | Population Mitotic Cells (%) [8]: 100% | Population Normal (%) [8]: 96% | Population Pyknosed Nuclei (%) [8]: 3% | Population Tubulin-Different-Phenotype (%) [8]: 10% | Total Cell Count [8]: 82 | Population Apoptotic (%) [9]: 33% | Population Fragmented Nuclei (%) [9]: 9% | Population Healthy Nuclei (%) [9]: 82% | Population Hoechst High Intensity Objects (%) [9]: 5% | Population Mitochondria Different-Phenotype (%) [9]: 12% | Population Mitotic Cells (%) [9]: 66% | Population Normal (%) [9]: 94% | Population Pyknosed Nuclei (%) [9]: 7% | Population Tubulin-Different-Phenotype (%) [9]: 10% | Total Cell Count [9]: 200 | Population Apoptotic (%) [10]: 22% | Population Fragmented Nuclei (%) [10]: 2% | Population Healthy Nuclei (%) [10]: 91% | Population Hoechst High Intensity Objects (%) [10]: 3% | Population Membrane Permeable-Phenotype (%) [10]: 1% | Population Mitochondria Different-Phenotype (%) [10]: 10% | Population Mitotic Cells (%) [10]: 77% | Population Normal (%) [10]: 96% | Population Pyknosed Nuclei (%) [10]: 6% | Population Tubulin-Different-Phenotype (%) [10]: 41% | Total Cell Count [10]: 146 | Population Apoptotic (%) [11]: 63% | Population Fragmented Nuclei (%) [11]: 8% | Population Healthy Nuclei (%) [11]: 74% | Population Hoechst High Intensity Objects (%) [11]: 3% | Population Membrane Permeable-Phenotype (%) [11]: 7% | Population Mitochondria Different-Phenotype (%) [11]: 13% | Population Mitotic Cells (%) [11]: 36% | Population Normal (%) [11]: 96% | Population Pyknosed Nuclei (%) [11]: 17% | Population Tubulin-Different-Phenotype (%) [11]: 11% | Total Cell Count [11]: 181 | Population Apoptotic (%) [12]: 11% | Population Fragmented Nuclei (%) [12]: 7% | Population Healthy Nuclei (%) [12]: 85% | Population Hoechst High Intensity Objects (%) [12]: 2% | Population Membrane Permeable-Phenotype (%) [12]: 3% | Population Mitochondria Different-Phenotype (%) [12]: 11% | Population Mitotic Cells (%) [12]: 88% | Population Normal (%) [12]: 97% | Population Pyknosed Nuclei (%) [12]: 7% | Population Tubulin-Different-Phenotype (%) [12]: 6% | Total Cell Count [12]: 128

Reference: ChEMBL document CHEMBL4689842, “EUbOPEN Chemogenomics Library wave 1” (2021)
